According to ChEMBL document CHEMBL4038313, “Expanding the Antiviral Spectrum of 3-Fluoro-2-(phosphonomethoxy)propyl Acyclic Nucleoside Phosphonates: Diamyl Aspartate Amidate Prodrugs” (J Med Chem, 2017):

What was measured:
[1] = test system: Hepatitis B virus; assay: Antiviral activity against HBV ayw1 infected in human HepG2(2.2.15) cells assessed as reduction in viral replication by measuring extracellular viral DNA copy number after 6 days by real-time qPCR method; assay type: functional, cell-based; settings: ayw1, HepG2 2.2.15, 144 h
Procedure, shortened: (§1)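 HepG2.2.15 cells (two copies of HBV ayw1 genome), 1.5 × 10^4/well in DMEM with 2% FBS and 380 μg/mL G418. After 16–24 h, compound added in triplicate, medium with compound renewed at day 3. Supernatant collected at day 6, Pronase-treated, and extracellular HBV DNA measured by TaqMan qPCR (precore/core) against an HBV DNA standard curve. EC50/EC90 derived; CC50 by MTS uptake.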

[2] = Cytotoxicity against human HepG2.2.15 cells assessed as cell viability by tetrazolium dye uptake assay; assay type: cell-based, HepG2 2.2.15
Procedure, shortened: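 HepG2.2.15 cells (two integrated copies of HBV ayw1 genome) were seeded at 1.5 × 10^4 cells/well in DMEM with 2% FBS, 380 μg/mL G418, glutamine, antibiotics and nonessential amino acids. After 16−24 h, medium with various compound concentrations was added in triplicate and renewed on day 3. After 6 days of treatment, viability was read by MTS uptake and CC50 was calculated.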

[3] = Selectivity index, ratio of CC50 for HepG2.2.15 cells to EC50 for HBV ayw1 infected in human HepG2(2.2.15) cells assessed as reduction in viral replication by measuring extracellular viral DNA copy; procedure, shortened: as §1
[4] = test system: Hepatitis B virus; assay: Antiviral activity against HBV ayw1 infected in human HepG2(2.2.15) cells assessed as reduction in viral replication by measuring intracellular viral DNA copy number after 6 days byr by real-time qPCR assay; assay type: functional, cell-based; settings: ayw1, HepG2 2.2.15, 144 h
Procedure, shortened: (§2)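 Run as the HepG2.2.15 6-day assay (triplicate compound, medium with compound renewed at day 3). At the end, total intracellular DNA was isolated from the cells and HBV DNA copy number measured by TaqMan qPCR. EC50/EC90 derived; SI is CC50/EC50.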

[5] = Selectivity index, ratio of CC50 for HepG2.2.15 cells to EC50 for HBV ayw1 infected in human HepG2(2.2.15) cells assessed as reduction in viral replication by measuring intracellular viral DNA copy; procedure, shortened: as §2
[6] = test system: Human immunodeficiency virus 1; assay: Antiviral activity against CXCR4-tropic HIV-1 NL4-3 infected in human TZM-bl cells assessed as inhibition of virus-induced cytopathic effect preincubated with cells for 30 mins followed by viral infection measured after 48 hrs in presence of p-24 HIV-1 Ag by luciferase reporter gene assay; assay type: functional, cell-based; settings: Human immunodeficiency virus 1, NL4-3, TZM-bl
Procedure, shortened: (§3)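 TZM-bl cells, 1 × 10^4 per well in DMEM with 10% FBS and 10 mM […], incubated 30 min at 37 °C with compound. Then HIV-1 NL4.3 (X4) or BaL (R5) added at 100 pg p24 Ag per well. After 48 h, cells lysed with luciferase substrate. Tat-induced luminescence read after 10 min dark incubation as a measure of replication.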

[7] = test system: Human immunodeficiency virus 1; assay: Antiviral activity against CCR5 tropic HIV1 BaL infected in human TZM-bl cells assessed as inhibition of virus-induced cytopathic effect preincubated with cells for 30 mins followed by viral infection measured after 48 hrs in presence of p-24 HIV-1 Ag by luciferase reporter gene assay; assay type: functional, cell-based; settings: Human immunodeficiency virus 1, BaL; procedure, shortened: as §3
[8] = Cytotoxicity against human TZM-bl cells assessed as cell viability by tetrazolium dye assay; assay type: cell-based
[9] = test system: Human immunodeficiency virus 1; assay: (§4) Antiviral activity against CXCR4-tropic HIV-1 NL4-3 infected in human PHA-stimulated PBMC assessed as inhibition of viral replication by measuring reduction in p24 antigen production preincubated with cells for 30 mins followed by viral infection measured on day 10 post infection in presence of IL-2 by ELISA; assay type: functional; settings: Human immunodeficiency virus 1, NL4-3
Procedure, shortened: (§5)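 PBMCs stimulated with 2 μg/mL PHA for 3 days at 37 °C, then 5 × 10^5 cells/ml preincubated 30 min at 37 °C with serial compound dilutions plus 2 ng/mL IL-2. Infected with 1500 pg/well HIV-1 BaL or 500 pg/well other isolates. IL-2 re-added on days 3 and 6. Supernatant p24 Ag measured by ELISA at day 10. EC50 is 50% inhibition of replication.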

[10] = test system: Human immunodeficiency virus 1; assay: as §4, with “CCR5 tropic HIV1 BaL” for “CXCR4-tropic HIV-1 NL4-3”; assay type: functional; settings: Human immunodeficiency virus 1, BaL; procedure, shortened: as §5
[11] = Cytotoxicity against human PHA-stimulated PBMC assessed as cell viability by tetrazolium dye assay; assay type: cell-based
[12] = Selectivity index, ratio of CC50 for human TZM-bl cells to EC50 for CXCR4-tropic HIV-1 NL4-3 infected in human TZM-bl cells; assay type: toxicity, cell-based; settings: read-out: Ratio CC50/EC50
[13] = Selectivity index, ratio of CC50 for human TZM-bl cells to EC50 for CCR5 tropic HIV1 BaL infected in human TZM-bl cells; assay type: toxicity, cell-based; settings: read-out: Ratio CC50/EC50
[14] = Selectivity index, ratio of CC50 for human PHA-stimulated PBMC to IC50 for CXCR4-tropic HIV-1 NL4-3 infected in human PHA-stimulated PBMC
[15] = Selectivity index, ratio of CC50 for human PHA-stimulated PBMCs to IC50 for CCR5 tropic HIV1 BaL infected in human PHA-stimulated PBMC
[16] = test system: Human immunodeficiency virus 1; assay: Antiviral activity against tenofovir-resistant CXCR4-tropic HIV-1 NL4-3 harboring reverse transcriptase K65R mutant infected in human MT4 cells assessed as inhibition of viral replication inhibition of virus-induced cytopathic effect after 6 days by XTT dye based assay; assay type: functional, cell-based; settings: Human immunodeficiency virus 1, NL4-3, MT4, 144 h
Procedure, shortened: (§6)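 MT-4 cells, 1 × 10^4 per well, given compound dilutions and wild-type NL4-3 or K65R NL4-3. Virus titred to give 85–95% cell killing at day 6. Incubated 6 days at 37 °C, 5% CO2. Viability read by XTT at 450/650 nm. EC50 from CPE reduction and toxicity from uninfected drug wells, by four-parameter fit. Fold change is K65R EC50 over wild-type EC50.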

[17] = test system: Human immunodeficiency virus 1; assay: Selectivity ratio of EC50 for tenofovir-resistant CXCR4-tropic HIV-1 NL4-3 harboring reverse transcriptase K65R mutant infected in human MT4 cells to EC50 for CXCR4-tropic HIV-1 NL4-3 infected in human MT4 cells; assay type: functional; procedure, shortened: as §6
[18] = Cytotoxicity against human MT4 cells assessed as reduction in cell viability after 6 days by XTT tetrazolium dye-based assay; procedure, shortened: as §6
[19] = test system: Human immunodeficiency virus 1; assay: Antiviral activity against CXCR4-tropic HIV-1 NL4-3 infected in human MT4 cells assessed as inhibition of virus-induced cytopathic effect after 6 days by XTT dye based assay; assay type: functional, cell-based; settings: Human immunodeficiency virus 1, NL4-3, MT4, 144 h; procedure, shortened: as §6

C=C1[C@H](CO)[C@@H](O)C[C@@H]1n1cnc2c(=O)[nH]c(N)nc21.O [ENTECAVIR]
EC50 [1]: < 10 nM | EC90 [1]: > 1000 nM | CC50 [2]: > 1000 nM | Ratio CC50/EC50 [3]: >2381 | EC50 [4]: 0.35 nM | EC90 [4]: > 1000 nM | Ratio CC50/EC50 [5]: >2857

Nc1ccn([C@@H]2CS[C@H](CO)O2)c(=O)n1 [LAMIVUDINE]
EC50 [1]: 20 nM | EC90 [1]: > 2000 nM | CC50 [2]: > 2000 nM | Ratio CC50/EC50 [3]: >105 | EC50 [4]: 8.87 nM | EC90 [4]: > 2000 nM | Ratio CC50/EC50 [5]: >225

C[C@H](Cn1cnc2c(N)ncnc21)OCP(=O)(O)O [TENOFOVIR ANHYDROUS]
EC50 [6]: 4000 nM | EC50 [7]: 6910 nM | CC50 [8]: > 100000 nM | IC50 [9]: 380 nM | IC50 [10]: 1400 nM | CC50 [11]: > 25000 nM | selectivity ratio [12]: > 25 | selectivity ratio [13]: > 14 | Ratio CC50/IC50 [14]: >66 | Ratio CC50/IC50 [15]: >18 | EC50 [16]: 100 nM | Ratio EC50 [17]: >16.7 | CC50 at 144 h [18]: > 20000 nM | EC50 [19]: < 60 nM

CC(C)OC(=O)OCOP(=O)(CO[C@H](C)Cn1cnc2c(N)ncnc21)OCOC(=O)OC(C)C.O=C(O)/C=C/C(=O)O [TENOFOVIR DISOPROXIL FUMARATE]
IC50 [9]: 80 nM | IC50 [10]: 220 nM | CC50 [11]: 14600 nM | Ratio CC50/IC50 [14]: 182 | Ratio CC50/IC50 [15]: 66 | EC50 [16]: 11300 nM | Ratio EC50 [17]: 2.3 | CC50 at 144 h [18]: > 20000 nM

Cc1cn([C@H]2C[C@H](N=[N+]=[N-])[C@@H](CO)O2)c(=O)[nH]c1=O [ZIDOVUDINE]
EC50 [16]: 5 nM | Ratio EC50 [17]: 1.3 | CC50 at 144 h [18]: > 500 nM | EC50 [19]: 4 nM
